The results in this text go back to ChEMBL document CHEMBL1165943, “Design and synthesis of new anticancer pyrimidines with multiple-kinase inhibitory effect” (Bioorg Med Chem, 2010).

What all share (format): functional
For one assay, the system named is COLO 205. Briefly: Cytotoxicity against human COLO205 cells assessed as cell growth at 10 uM. The settings on record: for growth at 10 µM: Homo sapiens, COLO 205, read-out: Activity. The method in brief:
(§1)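 Single-concentration screen at 10 μM across the 60-cell-line panel (nine tissue types); growth percentage recorded per cell line, with inhibition taken as 100 minus growth percentage.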

The next assay deals with SNB-19. Kind of assay: Cytotoxicity against human SNB19 cells assessed as cell growth at 10 uM. Particulars: read-out: Activity. The gist of the method:
(§2)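 Single-dose screen at 10 μM across the 60-cell-line panel. Cells grown in RPMI 1640 with 5% FBS and 2 mM L-glutamine, seeded at 5,000–40,000 cells/well according to doubling time, and treated 24 h later. Exposure lasted 48 h at 37 °C, 5% CO₂. Adherent cells were fixed with cold TCA, suspension cells were fixed settled, and both were stained with SRB and read at 515 nm. Growth % was recorded, with inhibition % = 100 − growth %.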

The test system of another assay is HL-60(TB). Briefly: Cytotoxicity against human HL-60(TB) cells assessed as cell growth at 10 uM. Particulars: for growth at 10 µM: Homo sapiens, HL-60, read-out: Activity. The method in brief:
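Single-concentration 10 µM screen of HL-60(TB) within the 60-line panel, grown in RPMI 1640 with 5% FBS. The drug from DMSO stock is incubated 48 h at 37 °C, settled cells are TCA-fixed and SRB-stained, and absorbance is read at 515 nm. Percent growth is reported, and inhibition % is taken as 100 minus growth %.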

Assay [1] can be described thus: Cytotoxicity against human Hs 578T cells assessed as cell growth at 10 uM. Particulars: read-out: Activity. The method in brief: as §1
A further assay relates to MDA-MB-435. Kind of assay: Cytotoxicity against human MDA-MB-435 cells assessed as cell growth at 10 uM. Particulars: read-out: Activity. The gist of the method:
as §2

In a further assay the test system is SK-MEL-28. Kind of assay: Cytotoxicity against human SK-MEL-28 cells assessed as cell growth at 10 uM. Particulars: for growth at 10 µM: Homo sapiens, SK-MEL-28, read-out: Activity. The method in brief:
as §2

Another assay deals with MDA-MB-231. Kind of assay: Cytotoxicity against human MDA-MB-231 cells assessed as cell growth at 10 uM. Particulars: for growth at 10 µM: Homo sapiens, MDA-MB-231, read-out: Activity. The method in brief: as §2
A further assay deals with UACC-257. Briefly: Cytotoxicity against human UACC257 cells assessed as cell growth at 10 uM. The settings on record: for growth at 10 µM: Homo sapiens, UACC-257, read-out: Activity. The gist of the method: as §2
The test system of the next assay is RXF 393. Kind of assay: Cytotoxicity against human RXF393 cells assessed as cell growth at 10 uM. Particulars: for growth at 10 µM: Homo sapiens, RXF 393, read-out: Activity. The method in brief: as §2
Another assay has as its system A498. Kind of assay: Cytotoxicity against human A498 cells assessed as cell growth at 10 uM. Particulars: for growth at 10 µM: Homo sapiens, A498, read-out: Activity. The gist of the method: as §1
For a further assay, the system named is CAKI-1. Kind of assay: Cytotoxicity against human Caki1 cells assessed as cell growth at 10 uM. Particulars: for growth at 10 µM: Homo sapiens, CAKI-1, read-out: Activity. The method in brief:
as §1

A short description of assay [2]: Cytotoxicity against human […] cells assessed as cell growth at 10 uM. Particulars: for growth at 10 µM: Homo sapiens, RPMI8266, read-out: Activity. The method in brief:
as §2

The subject of a further assay is SW-620. Kind of assay: Cytotoxicity against human SW620 cells assessed as cell growth at 10 uM. The settings on record: for growth at 10 µM: Homo sapiens, SW-620, read-out: Activity. The method in brief:
as §2

In another assay the test system is KM12. Briefly: Cytotoxicity against human KM12 cells assessed as cell growth at 10 uM. The settings on record: for growth at 10 µM: Homo sapiens, KM12, read-out: Activity. The gist of the method: as §2
A further assay concerns SN12C. Kind of assay: Cytotoxicity against human SN12C cells assessed as cell growth at 10 uM. The settings on record: for growth at 10 µM: Homo sapiens, SN12C, read-out: Activity. The gist of the method: as §2
Another assay concerns HOP-92. Kind of assay: Cytotoxicity against human HOP92 cells assessed as cell growth at 10 uM. Particulars: for growth at 10 µM: Homo sapiens, HOP-92, read-out: Activity. The gist of the method: as §1
The test system of another assay is A549. Briefly: Cytotoxicity against human A549 cells assessed as cell growth at 10 uM. The settings on record: for growth at 10 µM: Homo sapiens, A549, read-out: Activity. The method in brief:
as §1

Assay [3] can be described thus: Growth inhibition of human NCI60 cells at 10 uM after 48 hrs by sulforhodamine B assay relative to control. The settings on record: for inhibition of growth at 10 µM: Homo sapiens, NCI60, 48 h, read-out: GI. The gist of the method:
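Single 10 µM dose across the 60-line panel for 48 h, with the same culture, TCA fixation and SRB 515 nm read-out. Inhibition % = 100 − growth %, given as the mean over the 60 cell lines.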
In general terms: The SRB assay estimates cell density from bound dye.

Another assay concerns CCRF-CEM. Briefly: Cytotoxicity against human CCRF-CEM cells assessed as cell growth at 10 uM. The settings on record: for growth at 10 µM: Homo sapiens, CCRF-CEM, read-out: Activity. The method in brief:
as §1

Another assay concerns UO-31. Kind of assay: Cytotoxicity against human UO31 cells assessed as cell growth at 10 uM. Particulars: for growth at 10 µM: Homo sapiens, UO-31, read-out: Activity. The gist of the method:
as §2

The next assay deals with SF-539. Kind of assay: Cytotoxicity against human SF539 cells assessed as cell growth at 10 uM. The settings on record: for growth at 10 µM: Homo sapiens, SF-539, read-out: Activity. The gist of the method: as §2
In the next assay the test system is NCI-H23. Kind of assay: Cytotoxicity against human NCI-H23 cells assessed as cell growth at 10 uM. Particulars: for growth at 10 µM: Homo sapiens, NCI-H23, read-out: Activity. The method in brief:
as §2

With `CC(=O)c1ccc(-c2ccc(-c3ccnc(Nc4cc(C(F)(F)F)cc(C(F)(F)F)c4)n3)cn2)cc1`, the growth at 10 µM amounted to 110% in the assay with COLO 205; 110% in the assay on SNB-19; 107% in the assay on HL-60(TB); 110% in [1]; 115% in the assay with MDA-MB-435; 95.8% in the assay on SK-MEL-28. In addition, the growth at 10 µM in the assay on MDA-MB-231 came to 98.2%; in the assay with UACC-257, 102%; with RXF 393 it was 113%; with A498 it was 97.4%; in the assay with CAKI-1, 97.4%; in assay [2], 97.8%. The growth at 10 µM in the assay on SW-620 came out at 109%; with KM12 it was 114%; in the assay on SN12C it was 93.6%; in the assay on HOP-92 it was 103%; in the assay with A549, 104%; with CCRF-CEM, 99.4%. For the same compound, the values for the growth at 10 µM with UO-31, in the assay on SF-539 and in the assay with NCI-H23 were 79.3%, 89.7% and 96.5%, respectively. Further, the inhibition of growth at 10 µM in [3] is -2.21%.
For `FC(F)(F)c1cc(Nc2nccc(-c3cccnc3)n2)cc(C(F)(F)F)c1`, the growth at 10 µM worked out at 119% in the assay on COLO 205; 94% in the assay with SNB-19; 101% in the assay on HL-60(TB); 103% in [1]; 102% with MDA-MB-435; 115% in the assay on SK-MEL-28. Moreover, the growth at 10 µM with MDA-MB-231 amounted to 91.3%; in the assay with UACC-257, 111%; in the assay on RXF 393, 79%; in the assay with A498, 103%; in the assay on CAKI-1, 91.5%; in the assay on SW-620, 109%. The growth at 10 µM is 103% in the assay on KM12; 88% in the assay with SN12C; 93.8% with A549; 101% in the assay with UO-31; 97.1% in the assay on SF-539; 97.9% in the assay with NCI-H23. Moreover, in [3], the inhibition of growth at 10 µM is -0.32%.
Consider `FC(F)(F)c1cc(Nc2nccc(-c3ccc(Nc4ccccc4)nc3)n2)cc(C(F)(F)F)c1`, for which the growth at 10 µM with COLO 205 is 104%; in the assay on SNB-19, 91.6%; in the assay with HL-60(TB), 105%; in [1], 101%; with MDA-MB-435, 108%; in the assay with SK-MEL-28 it was 110%. The growth at 10 µM with MDA-MB-231 was 97.5%; in the assay with UACC-257, 99.5%; with RXF 393, 107%; in the assay with A498 it was 104%; in the assay on CAKI-1 it was 98%; in assay [2], 98.3%. The growth at 10 µM with SW-620 was 101%; in the assay on KM12, 112%; in the assay on HOP-92, 100%; in the assay with A549, 96.2%; with CCRF-CEM it was 96.6%; in the assay with UO-31, 79.5%. The figures for the growth at 10 µM in the assay with SF-539 and with NCI-H23 were 94.9% and 98.2%, respectively. In assay [3], the inhibition of growth at 10 µM was 0.2%.
With `CC(=O)c1ccccc1-c1ccc(-c2ccnc(NC(=O)Nc3cc(C(F)(F)F)cc(C(F)(F)F)c3)n2)cn1.Cl`, the Activity turned out to be 88.27% with COLO 205; 98.79% in the assay on HL-60(TB); 130.46% with RXF 393; 75.92% in assay [2]; 95.07% with SW-620; 92.08% in the assay with KM12. The Activity with HOP-92 is listed as 101%; in the assay with A549, 93.55%; in the assay with CCRF-CEM it was 88.36%; with SF-539, 91.97%; with NCI-H23, 84.35%. Moreover, the growth at 10 µM was determined as 103% in the assay with SK-MEL-28; 83.7% with MDA-MB-231; 102% with UACC-257; 113% with A498; 78.4% with CAKI-1; 88.4% in the assay with SN12C. Further, the growth at 10 µM in the assay on UO-31 came to 75%. Moreover, in [3], the “growth inhibition (GI)” value is listed as 9.74%.
Turning to `c1ccc(-c2ccc(-c3ccnc(Nc4ccc(N(c5ccccc5)c5ccccc5)cc4)n3)cn2)cc1`, the growth at 10 µM with COLO 205 is 116%; in the assay with SNB-19, 135%; in the assay on HL-60(TB) it was 91.8%; in assay [1], 76.8%; in the assay on MDA-MB-435, 98.5%; in the assay on SK-MEL-28, 118%. The growth at 10 µM came out at 123% with MDA-MB-231; 106% with UACC-257; 99.4% in the assay on RXF 393; 96.2% in the assay on A498; 83.7% with CAKI-1; 110% in assay [2]. In addition, the growth at 10 µM in the assay on SW-620 worked out at 78.3%; in the assay on KM12 it was 97%; with HOP-92 it was 151%; with A549, 77.1%; in the assay with CCRF-CEM it was 73.1%; in the assay with UO-31 it was 72.4%. The growth at 10 µM in the assay on SF-539 was 84.2%; in the assay with NCI-H23, 145%. In addition, the inhibition of growth at 10 µM in [3] stood at 0.97%.
In the case of `CC(=O)c1ccccc1-c1ccc(-c2ccnc(NC(=O)Nc3cc(C(F)(F)F)cc(C(F)(F)F)c3)n2)cn1`, the growth at 10 µM in the assay on COLO 205 was 90.9%; in the assay with SNB-19, 91.5%; with HL-60(TB), 101%; in the assay with MDA-MB-435, 98.1%; with SW-620, 81.8%; with KM12, 93.8%. Further, the growth at 10 µM is 89.9% in the assay on HOP-92; 86.8% with A549; 79.3% with CCRF-CEM; 87% in the assay with SF-539; 99.8% with NCI-H23. The Activity stood at 109.71% with SK-MEL-28; 83.21% in the assay on MDA-MB-231; 92.59% with UACC-257; 104.4% with RXF 393; 106.93% in the assay on A498; 81.28% with CAKI-1. Also, the Activity came out at 98.17% in [2], 96.07% in the assay with SN12C and 76.28% in the assay with UO-31. In assay [3], the inhibition of growth at 10 µM amounted to 11.3%.
With `O=C(Nc1cc(C(F)(F)F)cc(C(F)(F)F)c1)Nc1nccc(-c2ccc(Nc3ccccc3)nc2)n1`, the growth at 10 µM with COLO 205 was determined as 136%; with SNB-19, 109%; in the assay on HL-60(TB), 99.7%; in [1], 102%; with MDA-MB-435 it was 129%; in the assay with SK-MEL-28, 99.8%. Further, the growth at 10 µM with MDA-MB-231 came out at 93.4%; with UACC-257 it was 112%; in the assay with A498, 107%; with CAKI-1, 102%; in assay [2] it was 102%; with SW-620, 98.8%. Also, the growth at 10 µM in the assay with KM12 worked out at 117%; in the assay with SN12C it was 106%; with HOP-92 it was 116%; with A549, 105%; in the assay with CCRF-CEM it was 96.8%; with UO-31, 91.6%. The growth at 10 µM came to 96.4% with SF-539 and 108% in the assay on NCI-H23. Further, the inhibition of growth at 10 µM in assay [3] was -6.98%.
